This note sets out measurements from ChEMBL document CHEMBL1157105, “Semisynthesis of natural flavones inhibiting tubulin polymerization, from hesperidin” (J Nat Prod, 2010).

Structures are written as SMILES.

Test [1] is filed under the species Ovis aries. Description: Inhibition of sheep brain tubulin polymerization at 2.5 mM after 15 mins by turbidimetry. In a few lines:
(§1)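 Sheep brain microtubule protein purified by two 37 °C/0 °C assembly–disassembly cycles in 100 mM MES pH 6.6, 1 mM EGTA, 0.5 mM MgCl2. Compound in DMSO (1 µL) added to 150 µL microtubule solution, then incubated 37 °C 10 min and 0 °C 5 min. Polymerization rate read by turbidity at 350 nm. Reported as % inhibition at ~2.5 × 10^-3 M or IC50; deoxypodophyllotoxin reference, ratio IC50 compound/IC50 DPPT.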

The subject of test [2] is KB. Description: Cytotoxicity against human KB cells at 1 uM after 72 hrs by MTS assay. On the technique in general: Tetrazolium assays rely on reduction of a dye to a coloured formazan, in cell work by metabolically active cells.
Test [3] relates to HL-60. Description: Induction of apoptosis in human HL60 cells assessed as increase in caspase 3/7 activation at 50 nM after 48 hrs by fluorescence assay relative to control. In kind it is functional. The method in brief:
(§2)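 HL60 cells grown in complete RPMI, seeded at 20 000 cells/well and treated with DMSO-dissolved compound. Vehicle controls; 1 µM doxorubicine positive control. Fluorescence (ex 360/em 465 nm) followed over 3 h. Reported as fold caspase 3/7 activation over control.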

Test [4] deals with KB. Description: Cytotoxicity against human KB cells after 72 hrs by MTS assay. In kind it is functional, cell-based. The method in brief:
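KB cells grown in D-MEM with 10% fetal calf serum under 5% CO2. Seeded at 600 cells/well and dosed 24 h later with DMSO solutions from 0.5 nM to 10 µM (1% DMSO final; vehicle controls). After 72 h, MTS added for 3 h at 37 °C and A490 read, in triplicate. % inhibition = (1 − OD treated/OD control) × 100; IC50 derived.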

Test [5] in a line: Inhibition of sheep brain tubulin polymerization after 15 mins by turbidimetry. Further details: species or system Ovis aries. The method in brief:
as §1

Test [6] is filed under the species Ovis aries. Description: Ratio of compound IC50 to DPPT IC50 for sheep brain tubulin polymerization. In a few lines: as §1
Test [7] concerns HL-60. In words: Induction of apoptosis in human HL60 cells assessed as increase in caspase 3/7 activation at 500 nM after 48 hrs by fluorescence assay relative to control. In kind it is functional. The method in brief: as §2

Consider `COc1ccc(-c2oc3c(N(C)C)c(OC)c(OC)c(O)c3c(=O)c2OC)cc1O`, for which, in the test listed under Ovis aries [1], the inhibition (as a rule, the share of the control response that was lost under treatment) stood at 0%. For the same molecule, in the test with KB [2], the Activity is 40%.

As to `COc1cc(O)c2c(=O)c(OC)c(-c3ccc(OC)c(O)c3)oc2c1` [AYANIN], the inhibition in the test listed under Ovis aries [1] stood at 0%. Also, the Activity with KB [2] is 3%.

As to `COc1ccc(-c2oc3c(Br)c(OC)c(Br)c(O)c3c(=O)c2OC)cc1O`, the inhibition in the test listed under Ovis aries [1] turned out to be 36%. Also, in the test with HL-60 [3], the “fold change (FC)” value is on record as 3.2. The half-inhibitory concentration (IC50) – broadly, the concentration needed to halve the response being measured – in the test on KB [4] came to 404 nM.

For the molecule `COc1ccc(-c2oc3c(OC)c(OC)c(OC)c(O)c3c(=O)c2OC)cc1O`, the half-inhibitory concentration (IC50) turned out to be 1300 nM in test [5] and 8 nM in the test with KB [4]. The “fold change (FC)” value with HL-60 [3] is recorded as 6.9. For the same molecule, the Ratio IC50 in the test filed under Ovis aries [6] came out at 0.46.

For `COc1ccc(-c2oc3c(OC)c(O)c(OC)c(O)c3c(=O)c2OC)cc1O`, half-maximal inhibition in test [5] (IC50) was put at 14000 nM. Further, the Activity with KB [2] is reported as 10%. In addition, the Ratio IC50 in the test filed under Ovis aries [6] turned out to be 5.

As to `COc1ccc(-c2oc3c(OC)c(OC)cc(O)c3c(=O)c2OC)cc1O`, in the test filed under Ovis aries [1], the inhibition was 0%. The same molecule yielded an Activity in the test on KB [2] of 9%.

Regarding `COc1ccc(-c2oc3cc(OC)c(OC)c(O)c3c(=O)c2OC)cc1O` [CASTICIN], the IC50 in test [5] worked out at 19000 nM; in the test on KB [4], 97 nM. Further, the “fold change (FC)” value with HL-60 [7] is reported as 5.3. The Ratio IC50 in the test listed under Ovis aries [6] came out at 6.8.
